{
  "source": "paper PMC3736319",
  "about": "(Antiviral therapy, 2012)",
  "key": {"[1]": {"test": "Steady-state plasma pharmacokinetics of abacavir", "type": "in vivo, human (HIV-infected subjects)", "settings": "for Change in plasma ABC concentrations: in the presence of raltegravir versus ABC alone"}, "[2]": {"settings": "cited from earlier work"}, "[3]": {"test": "Steady-state intracellular carbovir triphosphate", "type": "in vivo, human (HIV-infected subjects)"}, "[4]": {"type": "in vivo, human (HIV-infected subjects)", "settings": "human, plasma, 400 mg", "outline": "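HIV-infected adults on a steady-state nucleoside backbone (600 mg once daily, plus two NRTIs, no tenofovir) were randomized 1:1 to a crossover: boosted protease inhibitor 900/100 mg once daily or integrase inhibitor 400 mg twice daily, 14 days each. On days 15 and 29, after a standardized breakfast, serial plasma was drawn over 24 h (protease inhibitor, booster) or 12 h (integrase inhibitor) and measured by a validated assay. Non-compartmental linear–linear trapezoidal AUC0–24 or AUC0–12.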"}, "[5]": {"settings": "in the presence of darunavir/ritonavir versus ABC alone"}, "[6]": {"settings": "with darunavir/ritonavir versus ABC alone"}, "[7]": {"settings": "with raltegravir versus ABC alone"}, "[8]": {"settings": "PBMC, ABC 600 mg once daily alone, steady state, n=19"}},
  "note": "“Also recorded” adds a separate entry of the source. Like-named read-outs stand apart in the source and are kept apart here.",
  "data": [
    {"compound": "Nc1nc(NC2CC2)c2ncn([C@H]3C=C[C@@H](CO)C3)c2n1", "note": "[ABC, abacavir]", "values": [
      {"measurement": "AUC(0-t)", "setting": "[1]; human, plasma, 600 mg", "value": 13500, "unit": "ng·h/mL"},
      {"measurement": "Cmax", "setting": "[1]; human, plasma, 600 mg", "value": 4010, "unit": "ng/mL"},
      {"measurement": "concentration at 24 h", "setting": "[1]; human, plasma, 600 mg", "value": 4.3, "unit": "ng/mL"},
      {"measurement": "Decrease in plasma ABC AUC (exposure)", "setting": "[1]; [5]", "value": 27, "unit": "%"},
      {"measurement": "Decrease in plasma ABC Cmax", "setting": "[1]; [5]", "value": 22, "unit": "%"},
      {"measurement": "Decrease in plasma ABC Ctrough", "setting": "[1]; [5]", "value": 38, "unit": "%"},
      {"measurement": "Change in plasma ABC concentrations", "setting": "[1]", "value": "No significant changes"},
      {"measurement": "Change in plasma ABC concentrations", "setting": "[1]; listed as abacavir", "value": "no changes"},
      {"measurement": "Inter-individual variability in ABC Ctrough", "setting": "[1]; plasma, across study phases", "value": "> 87", "unit": "%"},
      {"measurement": "Plasma ABC Ctrough, GMR (90% CI)", "setting": "[1]; [6]", "value": "0.62 (0.50, 0.77)"},
      {"measurement": "Plasma ABC Ctrough, GMR (90% CI)", "setting": "[1]; [7]", "value": "0.83 (0.62, 1.11)"},
      {"measurement": "Decrease in ABC plasma exposure", "setting": "[2]; in combination with boosted atazanavir", "value": 17, "unit": "%"},
      {"measurement": "Decrease in ABC plasma exposure", "setting": "[2]; in combination with boosted lopinavir", "value": 32, "unit": "%"},
      {"measurement": "Decrease in ABC plasma exposure", "setting": "[2]; in combination with boosted tipranavir", "value": 40, "unit": "%"},
      {"measurement": "Increase in ABC plasma exposure", "setting": "[2]; with high doses of ethanol", "value": 41, "unit": "%"}
    ]},
    {"compound": "Nc1nc(=O)c2ncn([C@H]3C=C[C@@H](COP(=O)(O)OP(=O)(O)OP(=O)(O)O)C3)c2[nH]1", "note": "[CBV-TP, carbovir 5′-triphosphate]", "values": [
      {"measurement": "Intracellular CBV-TP AUC0–24, geometric mean (90% CI)", "setting": "[3]; [8]", "value": "4,459 (4,060, 5,802) fmol•h/million cells"},
      {"measurement": "Intracellular CBV-TP Cmax, geometric mean (90% CI)", "setting": "[3]; [8]", "value": "329 (298, 450) fmol/million cells"},
      {"measurement": "Intracellular CBV-TP Ctrough, geometric mean (90% CI)", "setting": "[3]; [8]", "value": "107 (96, 143) fmol/million cells"},
      {"measurement": "Inter-individual variability in intracellular CBV-TP pharmacokinetic parameters", "setting": "[3]; during coadministration of ABC and darunavir/ritonavir or raltegravir", "value": "> 43", "unit": "%"},
      {"measurement": "Change in intracellular CBV-TP Cmax and AUC0–24", "setting": "[3]; [5]", "value": "no other significant change; also recorded: not significantly different"},
      {"measurement": "Decrease in intracellular CBV-TP Ctrough", "setting": "[3]; [5]", "value": 32, "unit": "%"},
      {"measurement": "Change in intracellular CBV-TP concentrations", "setting": "[3]; in the presence of raltegravir versus ABC alone", "value": "did not lead to any significant alteration; also recorded: No significant changes"},
      {"measurement": "Decrease in intracellular CBV-TP Ctrough", "setting": "[3]; in the presence of raltegravir versus ABC alone, not statistically significant", "value": 43, "unit": "%"},
      {"measurement": "Intracellular CBV-TP Ctrough, GMR (90% CI)", "setting": "[3]; [6]", "value": "0.68 (0.48, 0.95)"},
      {"measurement": "Intracellular CBV-TP Ctrough, GMR (90% CI)", "setting": "[3]; [7]", "value": "0.57 (0.33, 1.00)"}
    ]},
    {"compound": "Cc1nnc(C(=O)NC(C)(C)c2nc(C(=O)NCc3ccc(F)cc3)c(O)c(=O)n2C)o1", "note": "[raltegravir]", "values": [
      {"measurement": "AUC(0-t)", "setting": "[4]", "value": 2410, "unit": "ng·h/mL"}
    ]}
  ]
}
